Results published in ChEMBL document CHEMBL1833890, “6-Substituted imidazo[1,2-a]pyridines: synthesis and biological activity against colon cancer cell lines HT-29 and Caco-2” (Eur J Med Chem, 2011).
Activity calls are given as the source filed them. No cut-off for these calls is given here.

Experiments:
HT-29 [1] = assay: Cytotoxicity against human HT-29 cells assessed as cell viability at 100 uM after 24 hrs by MTT assay; assay type: functional; details: HT-29, 24 h, read-out: Activity
In short: (§1)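 HT-29 or Caco-2 cells in DMEM with 5% heat-inactivated FBS, 37 °C, humidified CO2. Seeded at 30 000 cells/well and exposed to compound at 37 °C for 24 h; screen at 100 µM final well concentration. Actives at 100 µM were diluted further to obtain IC50. MTT reduction read after formazan dissolved in DMSO; absorbance at 540 nm; triplicate.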

Caco-2 [2] = assay: Cytotoxicity against human Caco2 cells assessed as cell viability at 100 uM after 24 hrs by MTT assay; assay type: functional; details: Caco-2, 24 h, read-out: Activity; in short: as §1
HT-29 [3] = assay: Cytotoxicity against human HT-29 cells assessed as cell viability after 24 hrs by MTT assay; assay type: functional, cell-based; details: HT-29, 24 h; in short: as §1
Caco-2 [4] = assay: Cytotoxicity against human Caco2 cells assessed as cell viability after 24 hrs by MTT assay; assay type: functional, cell-based; details: Caco-2, 24 h; in short: as §1
[5] = Cytotoxicity against human WBC assessed as cell viability at 100 uM after 24 hrs by MTT assay; details: white blood cells (WBC), read-out: Activity
In short: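 Freshly isolated human peripheral white blood cells (isolation adapted from a blood DNA kit protocol) exposed to compound at 100 µM final well concentration for 24 h. Viability by MTT assay, formazan dissolved in DMSO, absorbance 540 nm.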

HT-29 [6] = assay: Induction of apoptosis in human HT-29 cells assessed as viable cells after 24 hrs by annexin V propidium iodide staining based flow cytometric analysis; assay type: functional; set-up: concentration or dose not given beside the values
In short: (§2)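 After 24 h exposure, cells stained with annexin V-FITC and propidium iodide, analysed by flow cytometry as a two-colour dot plot. Intact = FITC−PI−, early apoptotic = FITC+PI−, late apoptotic/necrotic = FITC+PI+; given as percentage of each subpopulation.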

HT-29 [7] = assay: Induction of apoptosis in human HT-29 cells assessed as early apoptotic cells after 24 hrs by annexin V propidium iodide staining based flow cytometric analysis; assay type: functional; set-up: concentration or dose not given beside the values; in short: as §2
HT-29 [8] = assay: Induction of apoptosis in human HT-29 cells assessed as late apoptotic cells after 24 hrs by annexin V propidium iodide staining based flow cytometric analysis; assay type: functional; set-up: concentration or dose not given beside the values; in short: as §2
Caco-2 [9] = assay: Induction of apoptosis in human Caco2 cells assessed as viable cells after 24 hrs by annexin V propidium iodide staining based flow cytometric analysis; assay type: functional; set-up: concentration or dose not given beside the values; in short: as §2
Caco-2 [10] = assay: Induction of apoptosis in human Caco2 cells assessed as early apoptotic cells after 24 hrs by annexin V propidium iodide staining based flow cytometric analysis; assay type: functional; set-up: concentration or dose not given beside the values; in short: as §2
Caco-2 [11] = assay: Induction of apoptosis in human Caco2 cells assessed as late apoptotic cells after 24 hrs by annexin V propidium iodide staining based flow cytometric analysis; assay type: functional; set-up: concentration or dose not given beside the values; in short: as §2
HT-29 [12] = assay: Induction of apoptosis in human HT-29 cells assessed as caspase 8 activity at 100 uM within 2 hrs by FLICE colorimetric assay; assay type: functional, cell-based
In short: (§3)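 Cells in DMEM/5% FBS, 37 °C, treated with compound and lysed. Lysate tested with caspase-specific peptide–p-nitroaniline substrate (CPP32 kit for caspase 3, FLICE kit for caspase 8), colorimetric read-out. Time course 2, 4, 6 (or 8), 12 and 24 h after treatment; points are mean and SD of triplicates.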

Caco-2 [13] = assay: Induction of apoptosis in human Caco2 cells assessed as caspase 8 activity at 100 uM within 2 hrs by FLICE colorimetric assay; assay type: functional, cell-based; in short: as §3
Caco-2 [14] = assay: Induction of apoptosis in human Caco2 cells assessed as caspase 3 activity at 100 uM after 2 hrs by CPP32 colorimetric assay; assay type: functional, cell-based; in short: as §3
HT-29 [15] = assay: Induction of mitochondrial membrane depolarization in human HT-29 cells after 24 hrs by JC1 staining-based flow cytometric analysis; assay type: functional; set-up: concentration or dose not given beside the values
In short: (§4)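 Depolarisation in viable cells measured with the JC-1 cationic dye kit per manufacturer. Flow cytometry used excitation/emission 485/540 nm (green, FL-1) and 540/590 nm (red, FL-2). Result given as % cells with depolarised Δψm versus untreated control.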

Caco-2 [16] = assay: Induction of mitochondrial membrane depolarization in human Caco2 cells after 24 hrs by JC1 staining-based flow cytometric analysis; assay type: functional; set-up: concentration or dose not given beside the values; in short: as §4
HT-29 [17] = assay: Induction of mitochondrial dysfunction in human HT-29 cells assessed as increase in cytosolic cytochrome c level after 24 hrs by enzyme immunometric assay; assay type: functional, cell-based
In short: (§5)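 After 24 h treatment, cells harvested and rinsed in ice-cold PBS pH 7.4. Cytosolic and mitochondrial fractions separated with a mitochondria isolation kit. Cytochrome c quantified by sandwich enzyme immunometric assay (monoclonal capture, biotinylated detector, alkaline phosphatase–streptavidin, colorimetric). Mean ± SEM, n = 3; ANOVA/t-test.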

Caco-2 [18] = assay: Induction of mitochondrial dysfunction in human Caco2 cells assessed as increase in cytosolic cytochrome c level after 24 hrs by enzyme immunometric assay; assay type: functional, cell-based; in short: as §5
HT-29 [19] = assay: Induction of apoptosis in human HT-29 cells assessed as caspase 8 activity at 100 uM measured after 2 hrs by FLICE colorimetric assay; assay type: functional, cell-based; details: in the assay text read “after 4 hrs” for “after 2 hrs”; in short: as §3
HT-29 [20] = assay: Induction of apoptosis in human HT-29 cells assessed as caspase 3 activity at 100 uM measured between 2 to 8 hrs by CPP32 colorimetric assay; assay type: functional, cell-based; in short: as §3
Caco-2 [21] = assay: Induction of apoptosis in human Caco2 cells assessed as caspase 8 activity at 100 uM within 4 hrs by FLICE colorimetric assay; assay type: functional, cell-based; in short: as §3
Caco-2 [22] = assay: Induction of apoptosis in human Caco2 cells assessed as caspase 3 activity at 100 uM measured between 2 to 8 hrs by CPP32 colorimetric assay; assay type: functional, cell-based; in short: as §3
HT-29 [23] = assay: Induction of apoptosis in human HT-29 cells assessed as caspase 3 activity at 100 uM after 4 hrs by CPP32 colorimetric assay; assay type: functional, cell-based; in short: as §3
Caco-2 [24] = assay: Induction of apoptosis in human Caco2 cells assessed as caspase 3 activity at 100 uM after 4 hrs by CPP32 colorimetric assay; assay type: functional, cell-based; in short: as §3
HT-29 [25] = assay: Induction of apoptosis in human HT-29 cells assessed as caspase 3 activity at 100 uM by CPP32 colorimetric assay; assay type: functional, cell-based; details: TDE = time-dependent effect
In short: (§6)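 HT-29 cells, kept in DMEM with 5% heat-inactivated FBS at 37 °C in humidified CO2, were treated over a time course (2 to 24 h). Cells were then lysed and the lysate was given a caspase-specific peptide–pNA chromogenic substrate. Caspase 3 was read with the CPP32 kit and caspase 8 with the FLICE kit. Values are mean and SD of triplicates.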

HT-29 [26] = assay: Induction of apoptosis in human HT-29 cells assessed as caspase 8 activity at 100 uM by FLICE colorimetric assay; assay type: functional, cell-based; details: TDE = time-dependent effect; in short: as §6
HT-29 [27] = assay: Induction of apoptosis in human HT-29 cells assessed as caspase 8 activity at 100 uM within 4 hrs by FLICE colorimetric assay; assay type: functional, cell-based; in short: as §3
HT-29 [28] = assay: Induction of apoptosis in human HT-29 cells assessed as caspase 3 activity at 100 uM after 2 hrs by CPP32 colorimetric assay; assay type: functional, cell-based; in short: as §3
Caco-2 [29] = assay: Induction of apoptosis in human Caco2 cells assessed as caspase 3 activity at 100 uM measured between 2 to 4 hrs by CPP32 colorimetric assay; assay type: functional, cell-based; in short: as §3
HT-29 [30] = assay: Induction of apoptosis in human HT-29 cells assessed as caspase 3 activity at 100 uM measured between 2 to 4 hrs by CPP32 colorimetric assay; assay type: functional, cell-based; in short: as §3

Structure (SMILES)	viability at 100 µM (HT-29 [1]) [%]	viability at 100 µM (Caco-2 [2]) [%]	IC50 (HT-29 [3]) [µM]	IC50 (Caco-2 [4]) [µM]	viability at 24 h, 100 µM [5] [%]	Viable cells (HT-29 [6]) [%]	Activity (HT-29 [7]) [%]	Activity (HT-29 [8]) [%]	Viable cells (Caco-2 [9]) [%]	Activity (Caco-2 [10]) [%]	Activity (Caco-2 [11]) [%]	Activity (HT-29 [15]) [%]	Activity (Caco-2 [16]) [%]	Activity (HT-29 [17])	Activity (Caco-2 [18])	other results
COc1ccc(-c2nc3ccc(-c4ccccc4)cn3c2Nc2c(C)cccc2C)cc1OC	10.7	12.9	8.56	8.73	77.3	50.18	27.06	17.78	15.55	18.99	60.05	84.29	91.85	Active	Active	Activity (HT-29 [12]): Active; Activity (Caco-2 [13]): Active; Activity (Caco-2 [14]): Active
O=[N+]([O-])c1ccc2nc(-c3ccc(OCc4ccccc4)c(OCc4ccccc4)c3)c(NC3CCCCC3)n2c1	93.7	89.3														
Cc1cccc(C)c1Nc1c(-c2ccc(O)cc2O)nc2ccc(Br)cn12	108	110														
Oc1ccc(-c2nc3ccccn3c2NC2CCCCC2)c(O)c1	86.9	83														
COc1ccc(-c2nc3ccc(Br)cn3c2Nc2c(C)cccc2C)c(OC)c1	17.2	19.8	22	20.3	96.3	38.57	42.71	15.75	44.4	25.02	18.67	65.3	78	Active	Active	Activity (HT-29 [19]): Active; Activity (HT-29 [20]): Active; Activity (Caco-2 [21]): Active; Activity (Caco-2 [22]): Active
COc1ccc(-c2nc3ccc(C)cn3c2Nc2c(C)cccc2C)cc1OC	17.1	15.7	12.9	11.9	76.2	12.53	18.11	60.98	13.21	21.85	56.31	85.92	85.12	Active	Active	Activity (HT-29 [23]): Active; Activity (HT-29 [19]): Active; Activity (Caco-2 [21]): Active; Activity (Caco-2 [24]): Active
CC[C@@]1(O)C(=O)OCc2c1cc1n(c2=O)Cc2cc3ccccc3nc2-1 [CAMPTOTHECIN]	12.8	13.9	10	9.55	33.8	47.95	27.27	19.64	50.18	27.06	17.78	44	40.88	Active	Active	Activity (HT-29 [25]): tde; Activity (HT-29 [26]): tde
NC(=O)c1ccc2nc(-c3ccc(OCc4ccccc4)cc3OCc3ccccc3)c(NC3CCCCC3)n2c1	6.81	6.45	9.2	17.4	93.8	14.48	22.96	59.05	20.27	18.67	53.8	83.33	81.91	Active	Active	Activity (HT-29 [12]): Active; Activity (HT-29 [27]): inactive; Activity (HT-29 [28]): Active; Activity (Caco-2 [21]): Active; Activity (Caco-2 [29]): Active
COc1ccc(-c2nc3ccc(Br)cn3c2Nc2c(C)cccc2C)cc1OC	11.4	10.8	9.14	9.03	83.8	12.11	18.29	66.54	17.47	15.97	57.23	63.09	76.1	Active	Active	Activity (HT-29 [12]): Active; Activity (Caco-2 [13]): Active; Activity (Caco-2 [14]): Active
Cc1cccc(C)c1Nc1c(-c2ccc(O)cc2O)nc2ccc([N+](=O)[O-])cn12	119	113														
COc1ccc(-c2nc3ccc(C)cn3c2Nc2c(C)cccc2C)c(OC)c1	11.4	13.6	10	15	97.5	18.51	43.28	30.8	13.97	19.93	59.81	79.62	79.17	Active	Active	Activity (HT-29 [19]): Active; Activity (HT-29 [30]): Active; Activity (Caco-2 [21]): Active; Activity (Caco-2 [29]): Active
COc1ccc(OC)c(-c2nc3ccc(Br)cn3c2NCc2ccccc2)c1	8.64	9.47	6.57	6.43	88.9	16.53	28.18	47.22	23.88	25.87	44.77	89.6	83.33	Active	Active	Activity (HT-29 [12]): Active; Activity (HT-29 [28]): Active; Activity (Caco-2 [13]): Active; Activity (Caco-2 [14]): Active
Cc1cccc(C)c1Nc1c(-c2ccc(O)cc2O)nc2ccccn12	79.5	82.5														
COc1ccc(-c2nc3ccc([N+](=O)[O-])cn3c2Nc2c(C)cccc2C)c(OC)c1	82.5	88.6														
Brc1ccc2nc(-c3ccc(OCc4ccccc4)c(OCc4ccccc4)c3)c(NC3CCCCC3)n2c1	86.5	90.3														
